Drawing on ChEMBL document CHEMBL3120116, “Toward synthesis of third-generation spin-labeled podophyllotoxin derivatives using isocyanide multicomponent reactions” (Eur J Med Chem, 2014), this text covers IC50 for 23 molecules.

What all share (assay type): functional, cell-based
The subject of one test is KB. Briefly: Cytotoxicity against human KB cells after 72 hrs by SRB assay. In a few lines:
(§1)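 Cells seeded at 3–5 × 10^3 per well in RPMI-1640 with 10% FBS containing graded sample concentrations, exposed 72 h. Attached cells fixed with cold 50% trichloroacetic acid 30 min, stained with 0.04% SRB 30 min, bound dye dissolved in 10 mM Tris-base, absorbance read at 515 nm. Triplicate experiments; IC50 reported. KBvin is a vincristine-selected MDR KB subline.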
For orientation: The SRB assay estimates cell density from bound dye.

In another test the test system is A549. Briefly: Cytotoxicity against human A549 cells after 72 hrs by SRB assay. In a few lines:
as §1

A short description of test [1]: Cytotoxicity against human KBVIN cells after 72 hrs by SRB assay. In a few lines:
as §1

The next test has as its system DU-145. Briefly: Cytotoxicity against human DU145 cells after 72 hrs by SRB assay. The procedure, abridged: as §1

Each structure is given as a SMILES string. pIC50: −log10 of the molar value.

For orientation: pIC50 means −log10 of the IC50, conventionally taken in molar units. A higher pIC50 goes with a small IC50.

Take `CCCC(OC(=O)C1=CC(C)(C)N([O])C(C)(C)C1)C(=O)N[C@@H]1c2cc3c(cc2[C@@H](c2cc(OC)c(OC)c(OC)c2)[C@H]2C(=O)OC[C@@H]21)OCO3` (some centres undefined): the pIC50 in the test on KB was 5.16; in the test with A549, 5.04; in test [1] (kbvin), 5.08; with DU-145, 5.14.

For the molecule `CCCC(C(=O)N[C@@H]1c2cc3c(cc2[C@@H](c2cc(OC)c(OC)c(OC)c2)[C@H]2C(=O)OC[C@@H]21)OCO3)N(CCC)C(=O)C1CC(C)(C)N([O])C(C)(C)C1` (some centres undefined), the pIC50 (in the test on KB; in the test with A549; in test [1] (kbvin); with DU-145) was < 4.70 each time.

With `CCCC(C(=O)N[C@@H]1c2cc3c(cc2[C@@H](c2cc(OC)c(OC)c(OC)c2)[C@H]2C(=O)OC[C@@H]21)OCO3)N(C(=O)C1=CC(C)(C)N([O])C1(C)C)C1CCCCC1` (some centres undefined), the pIC50 with KB is 5.03; in the test on A549 it was 5.05; in test [1] (kbvin), 5.05; with DU-145, 4.96.

With `CCCC(C(=O)N[C@@H]1c2cc3c(cc2[C@@H](c2cc(OC)c(OC)c(OC)c2)[C@H]2C(=O)OC[C@@H]21)OCO3)N(CCC)C(=O)C1=CC(C)(C)N([O])C1(C)C` (some centres undefined), the pIC50 (in the test on KB; with A549; in test [1] (kbvin); in the test with DU-145) was < 4.70 in each case.

As for `COc1cc([C@@H]2c3cc4c(cc3[C@@H](O[C@@H]3O[C@@H]5CO[C@@H](C)O[C@H]5[C@H](O)[C@H]3O)[C@H]3COC(=O)[C@H]23)OCO4)cc(OC)c1O` [ETOPOSIDE], in test [1] (Homo sapiens, KBVIN, 72 h), the pIC50 was < 4.70.

With `CCCC(OC(=O)C1CC(C)(C)N([O])C(C)(C)C1)C(=O)N[C@@H]1c2cc3c(cc2[C@@H](c2cc(OC)c(OC)c(OC)c2)[C@H]2C(=O)OC[C@@H]21)OCO3` (some centres undefined), the pIC50 in the test on KB was 5.18; with A549 it was 5.05; in test [1] (kbvin) it was 5.10; in the test with DU-145, 5.15.

As to `CCCC(C(=O)N[C@@H]1c2cc3c(cc2[C@@H](c2cc(OC)c(OC)c(OC)c2)[C@H]2C(=O)OC[C@@H]21)OCO3)N(C(=O)C1=CC(C)(C)N([O])C1(C)C)C(C)(C)C` (some centres undefined), the pIC50 (in the test on KB; with A549; in test [1] (kbvin); with DU-145) was < 4.70 in each case.

Turning to `COc1cc([C@@H]2c3cc4c(cc3[C@@H](NC(=O)C(OC(=O)C3=CC(C)(C)N([O])C3(C)C)c3ccc5c(c3)OCO5)[C@H]3COC(=O)[C@H]23)OCO4)cc(OC)c1OC` (some centres undefined), the pIC50 is 5.95 with KB, 5.84 with A549, 5.69 in test [1] (kbvin) and 5.86 in the test on DU-145.

Regarding `CCCN(C(=O)C1=CC(C)(C)N([O])C1(C)C)C(C(=O)N[C@@H]1c2cc3c(cc2[C@@H](c2cc(OC)c(OC)c(OC)c2)[C@H]2C(=O)OC[C@@H]21)OCO3)c1ccc(OC)cc1` (some centres undefined), the pIC50 (with KB; in the test on A549; in test [1] (kbvin); in the test on DU-145) was < 4.70 each time.

For the molecule `COc1cc([C@@H]2c3cc4c(cc3[C@@H](NC(=O)C(Cc3ccccc3)OC(=O)C3=CC(C)(C)N([O])C3(C)C)[C@H]3COC(=O)[C@H]23)OCO4)cc(OC)c1OC` (some centres undefined), the pIC50 in the test with KB was 5.19; in the test with A549, 5.11; in test [1] (kbvin), 5.11; with DU-145 it was 5.17.

Consider `CCCC(C(=O)N[C@@H]1c2cc3c(cc2[C@@H](c2cc(OC)c(OC)c(OC)c2)[C@H]2C(=O)OC[C@@H]21)OCO3)N(CCC)C(=O)C1=CC(C)(C)N([O])C(C)(C)C1` (some centres undefined), for which the pIC50 (in the test with KB; in the test on A549; in test [1] (kbvin); in the test on DU-145) was < 4.70 each time.

`COc1cc([C@@H]2c3cc4c(cc3[C@@H](NC(=O)C(c3ccccc3)N(C(=O)C3CC(C)(C)N([O])C(C)(C)C3)c3ccccc3)[C@H]3COC(=O)[C@H]23)OCO4)cc(OC)c1OC` (some centres undefined): the pIC50 is 5.23 in the test on KB, 5.21 in the test with A549, 5.19 in test [1] (kbvin) and 5.22 with DU-145.

Regarding `CCCN(C(=O)C1=CC(C)(C)N([O])C1(C)C)C(C(=O)N[C@@H]1c2cc3c(cc2[C@@H](c2cc(OC)c(OC)c(OC)c2)[C@H]2C(=O)OC[C@@H]21)OCO3)c1ccccc1` (some centres undefined), the pIC50 (with KB; in the test on A549; in test [1] (kbvin); in the test with DU-145) was < 4.70 each time.

On to `CCCN(C(=O)C1=CC(C)(C)N([O])C1(C)C)C1(C(=O)N[C@@H]2c3cc4c(cc3[C@@H](c3cc(OC)c(OC)c(OC)c3)[C@H]3C(=O)OC[C@@H]32)OCO4)CCCCC1`, for which the pIC50 (with KB; in the test on A549; in test [1] (kbvin); with DU-145) was < 4.70 throughout.

With `CCCC(C(=O)N[C@@H]1c2cc3c(cc2[C@@H](c2cc(OC)c(OC)c(OC)c2)[C@H]2C(=O)OC[C@@H]21)OCO3)N(C(=O)C1=CC(C)(C)N([O])C1(C)C)c1ccccc1` (some centres undefined), the pIC50 in the test with KB is 5.07; with A549, 5.08; in test [1] (kbvin), 5.13; in the test on DU-145 it was 5.01.

Take `CCCN(C(=O)C1=CC(C)(C)N([O])C(C)(C)C1)C(C)(C)C(=O)N[C@@H]1c2cc3c(cc2[C@@H](c2cc(OC)c(OC)c(OC)c2)[C@H]2C(=O)OC[C@@H]21)OCO3`: the pIC50 (in the test with KB; with A549; in test [1] (kbvin); in the test with DU-145) was < 4.70 each time.

Turning to `COc1ccc(C(OC(=O)C2=CC(C)(C)N([O])C2(C)C)C(=O)N[C@@H]2c3cc4c(cc3[C@@H](c3cc(OC)c(OC)c(OC)c3)[C@H]3C(=O)OC[C@@H]32)OCO4)cc1` (some centres undefined), the pIC50 was 6.22 in the test with KB, 6.12 with A549, 6.14 in test [1] (kbvin) and 6.20 with DU-145.

Consider `COc1cc([C@@H]2c3cc4c(cc3[C@@H](NC(=O)C(C)(C)OC(=O)C3=CC(C)(C)N([O])C3(C)C)[C@H]3COC(=O)[C@H]23)OCO4)cc(OC)c1OC`, for which the pIC50 in the test on KB was 5.63; in the test with A549 it was 5.62; in test [1] (kbvin) it was 5.59; in the test with DU-145 it was 5.62.

On to `CCCC(OC(=O)C1=CC(C)(C)N([O])C1(C)C)C(=O)N[C@@H]1c2cc3c(cc2[C@@H](c2cc(OC)c(OC)c(OC)c2)[C@H]2C(=O)OC[C@@H]21)OCO3` (some centres undefined), for which the pIC50 in the test with KB is 5.15; in the test on A549, 5.05; in test [1] (kbvin), 5.05; in the test on DU-145 it was 5.15.

With `COc1cc([C@@H]2c3cc4c(cc3[C@@H](NC(=O)C3(OC(=O)C5=CC(C)(C)N([O])C5(C)C)CCCCC3)[C@H]3COC(=O)[C@H]23)OCO4)cc(OC)c1OC`, the pIC50 in the test with KB is 5.03; in the test on A549, 5.02; in test [1] (kbvin), 4.86; in the test on DU-145 it was 5.06.

With `CCCN(C(=O)C1=CC(C)(C)N([O])C1(C)C)C(C)(C)C(=O)N[C@@H]1c2cc3c(cc2[C@@H](c2cc(OC)c(OC)c(OC)c2)[C@H]2C(=O)OC[C@@H]21)OCO3`, the negative logarithm of the IC50 (pIC50) (with KB; with A549; in test [1] (kbvin); with DU-145) was < 4.70 in each case.

With `COc1cc([C@@H]2c3cc4c(cc3[C@@H](NC(=O)C(OC(=O)C3=CC(C)(C)N([O])C3(C)C)c3ccco3)[C@H]3COC(=O)[C@H]23)OCO4)cc(OC)c1OC` (some centres undefined), the pIC50 in the test with KB was 5.15; in the test on A549, 5.13; in test [1] (kbvin), 5.13; in the test on DU-145 it was 5.18.

Turning to `COc1cc([C@@H]2c3cc4c(cc3[C@@H](NC(=O)C(OC(=O)C3=CC(C)(C)N([O])C3(C)C)c3ccccc3)[C@H]3COC(=O)[C@H]23)OCO4)cc(OC)c1OC` (some centres undefined), the pIC50 (with KB; in the test with A549; in test [1] (kbvin); with DU-145) was < 4.70 throughout.
